Active and inactive are the calls of the source. The calls are words filed in the database; no cut-off is given here.
Key:
HL-60 [1] = assay: Cytostatic activity in human HL60 cells assessed as inhibition of cell growth after 72 hrs by XTT assay; format: functional, cell-based; conditions: HL-60, 72 h
L1210 = assay: Cytostatic activity in mouse L1210 cells assessed as inhibition of cell growth after 72 hrs; format: functional, cell-based
Outline: (§1)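 Cultures from ATCC lines: mouse leukaemia L1210 (CCL 219), human promyelocytic leukaemia HL60 (CCL 240) and human T-lymphoblastoid CCRF-CEM (CCL 119). Growth inhibition was estimated from the cell count in a haematological analyzer (haemocytometer).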

CCRF-CEM [2] = assay: Cytostatic activity in human CCRF-CEM cells assessed as inhibition of cell growth after 72 hrs; format: functional, cell-based; outline: as §1
HeLa = assay: Cytostatic activity in human HeLa S3 cells assessed as inhibition of cell growth after 48 hrs by XTT assay; format: functional, cell-based
Hepatitis C virus = assay: Antiviral activity against Hepatitis C virus 1b after 3 days; format: functional, organism-based, Hepacivirus hominis; conditions: genotype 1b, 72 h
[3] = Cytotoxicity against human Huh7 cells after 3 days by MTT method; format: functional; conditions: Huh-7, 72 h
Outline: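 Cellular toxicity was read by MTT in Huh-7 cells carrying the con-1 HCV replicon, in duplicate (N = 2).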

HL-60 [4] = assay: Cell cycle arrest in human HL60 cells by accumulation at G1 phase at 3 umol/L by flow cytometry relative to control; format: functional
Outline: (§2)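 HL-60 cells exposed to compound for 72 h at the single concentration in the line; the cell-cycle phase fraction is reported as a change relative to untreated control cells.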

HL-60 [5] = assay: Cell cycle arrest in human HL60 cells by accumulation at S phase at 3 umol/L by flow cytometry relative to control; format: functional; outline: as §2
HL-60 [6] = assay: Cell cycle arrest in human HL60 cells by accumulation at G2/M phase at 3 umol/L by flow cytometry relative to control; format: functional; outline: as §2
HL-60 [7] = assay: Cytostatic activity in human HL60 cells assessed as inhibition of cell growth after 72 hrs; format: functional, cell-based; conditions: HL-60, 72 h; outline: as §1
CCRF-CEM [8] = assay: Cytostatic activity in human CCRF-CEM cells assessed as inhibition of cell growth after 72 hrs by XTT assay; format: functional, cell-based
MT4 = assay: Cytotoxicity against human MT4 cells after 4 days; format: functional; conditions: MT4, 96 h
Outline: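 Cellular toxicity was measured in MT-4 cells, N = 2.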

HL-60 [9] = assay: Cell cycle arrest in human HL60 cells by accumulation at G1 phase at 1 umol/L by flow cytometry relative to control; format: functional; outline: as §2
HL-60 [10] = assay: Cell cycle arrest in human HL60 cells by accumulation at S phase at 1 umol/L by flow cytometry relative to control; format: functional; outline: as §2
HL-60 [11] = assay: Cell cycle arrest in human HL60 cells by accumulation at G2/M phase at 1 umol/L by flow cytometry relative to control; format: functional; outline: as §2
HL-60 [12] = assay: Cell cycle arrest in human HL60 cells by accumulation at G1 phase at 2.5 umol/L after 72 hrs by flow cytometry; format: functional
HL-60 [13] = assay: Cell cycle arrest in human HL60 cells by accumulation at S phase at 2.5 umol/L after 72 hrs by flow cytometry; format: functional
HL-60 [14] = assay: Cell cycle arrest in human HL60 cells by accumulation at G2/M phase at 2.5 umol/L after 72 hrs by flow cytometry; format: functional
HL-60 [15] = assay: Cell cycle arrest in human HL60 cells by accumulation at G1 phase at 5 umol/L after 72 hrs by flow cytometry; format: functional
HL-60 [16] = assay: Cell cycle arrest in human HL60 cells by accumulation at S phase at 5 umol/L after 72 hrs by flow cytometry; format: functional
HL-60 [17] = assay: Cell cycle arrest in human HL60 cells by accumulation at G2/M phase at 5 umol/L after 72 hrs by flow cytometry; format: functional
HL-60 [18] = assay: Cell cycle arrest in human HL60 cells by accumulation at G1 phase after 72 hrs by flow cytometry; format: functional, cell-based
HL-60 [19] = assay: Cell cycle arrest in human HL60 cells by depletion of cells at S phase after 72 hrs by flow cytometry; format: functional, cell-based
HL-60 [20] = assay: Cell cycle arrest in human HL60 cells by accumulation at G1 phase at 1 umol/L after 72 hrs by flow cytometry; format: functional
HL-60 [21] = assay: Cell cycle arrest in human HL60 cells by accumulation at S phase at 1 umol/L after 72 hrs by flow cytometry; format: functional
HL-60 [22] = assay: Cell cycle arrest in human HL60 cells by accumulation at G2/M phase at 1 umol/L after 72 hrs by flow cytometry; format: functional
HL-60 [23] = assay: Cell cycle arrest in human HL60 cells by accumulation at G1 phase at 22.5 umol/L by flow cytometry relative to control; format: functional; outline: as §2
HL-60 [24] = assay: Cell cycle arrest in human HL60 cells by accumulation at S phase at 22.5 umol/L by flow cytometry relative to control; format: functional; outline: as §2
HL-60 [25] = assay: Cell cycle arrest in human HL60 cells by accumulation at G2/M phase at 22.5 umol/L by flow cytometry relative to control; format: functional; outline: as §2

CN(Cc1ncnc2c1ncn2[C@@H]1O[C@H](CO)[C@@H](O)[C@H]1O)c1ccccc1
IC50 (HL-60 [1]): 3.4 µM | Activity (L1210): inactive | Activity (CCRF-CEM [2]): inactive | Activity (HeLa): inactive | EC50 (Hepatitis C virus): 21 µM | CC50 [3]: 21 µM | Activity (HL-60 [4]): 1.12% | Activity (HL-60 [5]): 0.87% | Activity (HL-60 [6]): 1.08% | IC50 (HL-60 [7]): 4 µM

[N-]=[N+]=NCc1ncnc2c1ncn2[C@@H]1O[C@H](CO)[C@@H](O)[C@H]1O
IC50 (HL-60 [1]): 0.78 µM | IC50 (L1210; L1210, 72 h): 1.59 µM | IC50 (CCRF-CEM [2]): 0.39 µM | IC50 (CCRF-CEM [8]): 0.34 µM | Activity (HeLa): inactive | EC50 (Hepatitis C virus): 6 µM | CC50 [3]: > 250 µM | CC50 (MT4): 32 µM | Activity (HL-60 [9]): 1.57% | Activity (HL-60 [10]): 0.63% | Activity (HL-60 [11]): 1.3% | Activity (HL-60 [12]): 33% | Activity (HL-60 [13]): 59% | Activity (HL-60 [14]): 8% | Activity (HL-60 [15]): 24% | Activity (HL-60 [16]): 69% | Activity (HL-60 [17]): 8% | Activity (HL-60 [18]): Active | IC50 (HL-60 [7]): 1.88 µM | Activity (HL-60 [19]): Active | Activity (HL-60 [20]): 54% | Activity (HL-60 [21]): 37% | Activity (HL-60 [22]): 10%

OC[C@H]1O[C@@H](n2cnc3c(CSCc4ccccc4)ncnc32)[C@H](O)[C@@H]1O
IC50 (HL-60 [1]): 19.2 µM | Activity (L1210): inactive | IC50 (CCRF-CEM [2]): 9.2 µM | IC50 (CCRF-CEM [8]): 4.65 µM | Activity (HeLa): inactive | EC50 (Hepatitis C virus): > 100 µM | CC50 [3]: > 100 µM | Activity (HL-60 [23]): 1.99% | Activity (HL-60 [24]): 0.43% | Activity (HL-60 [25]): 0.88% | Activity (HL-60 [18]): Active | IC50 (HL-60 [7]): 10.7 µM
